Measured values published in ChEMBL document CHEMBL3868612, “Discovery of a potent and selective ROMK inhibitor with improved pharmacokinetic properties based on an octahydropyrazino[2,1-c][1,4]oxazine scaffold” (Bioorg Med Chem Lett, 2016).

Assays:
[1] = Stability in human hepatocytes assessed as compound remaining at 90 mins; assay type: ADME, cell-based, Hepatocyte; details: read-out: Stability
[2] = Stability in rhesus monkey hepatocytes assessed as compound remaining at 90 mins; assay type: ADME, cell-based, Macaca mulatta, Hepatocyte; details: read-out: Stability
[3] = molecular target: T1, ATP-sensitive inward rectifier potassium channel 10 (Homo sapiens, UniProt P78508); assay: Inhibition of Kir4.1 (unknown origin)
T1 sequence (P78508 whole entry): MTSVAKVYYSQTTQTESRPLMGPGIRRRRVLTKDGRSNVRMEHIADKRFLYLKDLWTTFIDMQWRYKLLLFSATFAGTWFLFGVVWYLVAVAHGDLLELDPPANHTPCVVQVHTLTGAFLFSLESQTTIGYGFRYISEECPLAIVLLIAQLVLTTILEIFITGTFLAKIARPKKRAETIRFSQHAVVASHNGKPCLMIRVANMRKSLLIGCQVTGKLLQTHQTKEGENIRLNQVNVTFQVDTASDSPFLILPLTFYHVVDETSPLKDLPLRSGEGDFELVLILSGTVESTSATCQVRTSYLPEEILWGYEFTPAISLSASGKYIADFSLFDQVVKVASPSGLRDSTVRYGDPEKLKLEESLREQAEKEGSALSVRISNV

[4] = molecular target: Voltage-dependent L-type calcium channel subunit alpha-1C (Homo sapiens, UniProt Q13936); assay: Inhibition of Cav1.2 (unknown origin)
[5] = Dose normalized AUC in Beagle dog at 2 mg/kg, po administered qd; assay type: ADME, organism-based, Canis lupus familiaris; details: in vivo
[6] = Half life in Beagle dog at 1 mg/kg, iv or 2 mg/kg, po administered qd; assay type: ADME, organism-based, Canis lupus familiaris; details: in vivo
[7] = Half life in rhesus monkey at 1 mg/kg, iv or 2 mg/kg, po administered qd; assay type: ADME, organism-based, Macaca mulatta; details: in vivo
Rattus norvegicus [8] = assay: Antihypertensive activity in […] rat model assessed as change in systolic blood pressure at 3 mg/kg, po administered qd measured on day 3; assay type: functional
Summary of the method: (§1)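 Spontaneously hypertensive rats were dosed orally once daily for 3 days. Systolic blood pressure change was read on day 3 relative to vehicle, with n = 5 per group.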

Rattus norvegicus [9] = assay: Antihypertensive activity in […] rat model assessed as increase in diuresis at 10 mg/kg, po qd measured on day 1 post dose relative to control; assay type: functional
Summary of the method: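 Spontaneously hypertensive rats dosed orally once daily for 3 days at 3, 10 and 30 mg/kg (reference diuretic at 25 mg/kg); 24 h urine output on day 1 expressed as fold increase over vehicle-treated rats; n = 5 per group.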

Rattus norvegicus [10] = assay: Antihypertensive activity in […] rat model assessed as change in systolic blood pressure at 10 mg/kg, po administered qd measured on day 3; assay type: functional; summary of the method: as §1

Voltage-dependent L-type calcium channel subunit alpha-1C, sequence (Q13936 whole entry): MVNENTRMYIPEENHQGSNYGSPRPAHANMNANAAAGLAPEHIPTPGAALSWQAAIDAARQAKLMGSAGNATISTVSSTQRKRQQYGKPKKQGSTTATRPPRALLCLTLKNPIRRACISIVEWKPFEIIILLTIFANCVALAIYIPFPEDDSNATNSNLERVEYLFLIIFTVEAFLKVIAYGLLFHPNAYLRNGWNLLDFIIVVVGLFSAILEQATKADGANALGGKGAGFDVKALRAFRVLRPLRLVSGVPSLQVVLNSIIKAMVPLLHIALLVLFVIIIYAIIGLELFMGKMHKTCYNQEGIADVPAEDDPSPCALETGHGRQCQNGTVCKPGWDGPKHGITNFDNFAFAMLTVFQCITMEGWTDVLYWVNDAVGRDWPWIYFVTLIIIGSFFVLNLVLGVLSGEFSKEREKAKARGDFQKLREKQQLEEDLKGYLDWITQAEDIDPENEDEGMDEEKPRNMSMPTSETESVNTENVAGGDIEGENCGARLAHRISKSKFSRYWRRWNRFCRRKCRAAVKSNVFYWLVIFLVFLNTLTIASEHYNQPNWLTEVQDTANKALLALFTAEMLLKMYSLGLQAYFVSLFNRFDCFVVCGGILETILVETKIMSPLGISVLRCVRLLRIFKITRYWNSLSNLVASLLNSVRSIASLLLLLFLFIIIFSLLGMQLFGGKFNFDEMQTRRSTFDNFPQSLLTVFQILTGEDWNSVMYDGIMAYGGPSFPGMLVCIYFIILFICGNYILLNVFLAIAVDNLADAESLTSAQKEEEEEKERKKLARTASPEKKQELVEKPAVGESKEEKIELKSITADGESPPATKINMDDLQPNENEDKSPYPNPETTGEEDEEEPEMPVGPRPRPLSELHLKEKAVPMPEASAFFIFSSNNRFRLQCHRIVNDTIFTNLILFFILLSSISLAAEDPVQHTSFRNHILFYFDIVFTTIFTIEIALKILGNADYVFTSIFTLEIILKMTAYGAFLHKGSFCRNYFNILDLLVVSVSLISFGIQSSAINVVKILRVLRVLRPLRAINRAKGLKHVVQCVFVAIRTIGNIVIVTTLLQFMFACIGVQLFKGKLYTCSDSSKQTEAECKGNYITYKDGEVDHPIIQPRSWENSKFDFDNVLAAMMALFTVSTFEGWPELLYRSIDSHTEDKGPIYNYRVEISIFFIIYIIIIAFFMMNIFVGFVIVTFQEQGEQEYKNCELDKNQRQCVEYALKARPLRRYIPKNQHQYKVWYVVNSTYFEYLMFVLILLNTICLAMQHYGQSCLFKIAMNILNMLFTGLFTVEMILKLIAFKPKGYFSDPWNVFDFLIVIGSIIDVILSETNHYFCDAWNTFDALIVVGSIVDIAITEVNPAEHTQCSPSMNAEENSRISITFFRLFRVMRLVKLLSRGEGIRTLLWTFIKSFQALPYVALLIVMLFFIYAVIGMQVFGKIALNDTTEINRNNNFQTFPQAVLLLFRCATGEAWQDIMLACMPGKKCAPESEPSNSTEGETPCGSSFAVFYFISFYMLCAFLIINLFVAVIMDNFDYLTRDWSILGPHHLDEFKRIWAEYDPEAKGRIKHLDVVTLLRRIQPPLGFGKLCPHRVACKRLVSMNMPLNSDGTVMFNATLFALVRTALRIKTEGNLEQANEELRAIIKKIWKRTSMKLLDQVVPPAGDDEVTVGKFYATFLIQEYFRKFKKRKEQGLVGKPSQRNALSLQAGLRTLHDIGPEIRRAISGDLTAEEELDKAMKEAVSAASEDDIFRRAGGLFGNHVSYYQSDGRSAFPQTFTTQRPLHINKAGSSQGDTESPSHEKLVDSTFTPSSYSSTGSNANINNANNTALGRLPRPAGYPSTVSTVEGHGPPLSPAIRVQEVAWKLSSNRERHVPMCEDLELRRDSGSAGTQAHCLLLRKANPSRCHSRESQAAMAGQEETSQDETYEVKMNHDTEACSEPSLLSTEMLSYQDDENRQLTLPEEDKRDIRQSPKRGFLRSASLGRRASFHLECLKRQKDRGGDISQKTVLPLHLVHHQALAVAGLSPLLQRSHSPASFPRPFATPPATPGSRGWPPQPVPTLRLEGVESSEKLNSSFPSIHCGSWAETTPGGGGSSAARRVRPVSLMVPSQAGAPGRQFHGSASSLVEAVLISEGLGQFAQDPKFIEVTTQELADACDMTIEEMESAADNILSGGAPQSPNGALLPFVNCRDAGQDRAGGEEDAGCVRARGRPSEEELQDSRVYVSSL

SMILES: Cc1c([C@@H]2CN3CCN(C(=O)Cc4ccc(-n5cnnn5)cn4)C[C@H]3CO2)ccc(F)c1C#N
- remaining at 1.5 h [1]: 99%
- remaining at 1.5 h [2]: 92%
- IC50 [3]: > 100 µM
- IC50 [4]: > 30 µM
- AUC/dose [5]: 16.7 µM·kg·h/mg
- half-life [6]: 17.3 h
- half-life [7]: 5 h
- Activity (Rattus norvegicus [8]): -9 mmHg
- fold change (FC) (Rattus norvegicus [9]): 1.6
- Activity (Rattus norvegicus [10]): -16 mmHg
